{"source": "ChEMBL document CHEMBL4431335", "about": "“Synthesis and trypanocidal activity of novel benzimidazole derivatives” (Bioorg Med Chem Lett, 2016)", "key": {"[1]": {"target": "Triosephosphate isomerase, glycosomal (Trypanosoma cruzi) (UniProt P52270)", "sequence (P52270 whole entry)": "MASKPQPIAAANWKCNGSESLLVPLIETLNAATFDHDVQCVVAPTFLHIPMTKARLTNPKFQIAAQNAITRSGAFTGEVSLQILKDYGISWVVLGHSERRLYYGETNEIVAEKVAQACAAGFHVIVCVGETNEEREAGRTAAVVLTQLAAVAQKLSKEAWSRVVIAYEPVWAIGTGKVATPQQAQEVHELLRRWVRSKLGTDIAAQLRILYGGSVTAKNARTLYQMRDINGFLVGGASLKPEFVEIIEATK", "assay": "Inhibition of recombinant Trypanosoma cruzi triosephosphate isomerase assessed as reduction of DHAP at 200 uM after 2 hrs by measuring NADH consumption by alpha-glycerolphosphate dehydrogenase coupled assay", "summary_of_the_method": "(§1)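 Recombinant TIM (T. cruzi or human) at 5 µg/mL was preincubated with compound at 36 °C in 100 mM triethanolamine, 10 mM EDTA, pH 7.4, with compound dissolved in 10% DMSO. After 2 h, 1 µL was transferred into 1 mL of activity mix. Activity was measured as NADH consumed by α-glycerolphosphate dehydrogenase reducing DHAP. Controls were enzyme alone, substrate alone, and enzyme plus DMSO.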"}, "[2]": {"target": "Triosephosphate isomerase, glycosomal (Trypanosoma cruzi, UniProt P52270)", "sequence (P52270 whole entry)": "as above", "assay": "Inhibition of recombinant Trypanosoma cruzi triosephosphate isomerase assessed as reduction of DHAP after 2 hrs by measuring NADH consumption by alpha-glycerolphosphate dehydrogenase coupled assay", "summary_of_the_method": "as §1"}, "[3]": {"target": "Triosephosphate isomerase (Homo sapiens) (UniProt P60174)", "sequence (P60174 whole entry)": "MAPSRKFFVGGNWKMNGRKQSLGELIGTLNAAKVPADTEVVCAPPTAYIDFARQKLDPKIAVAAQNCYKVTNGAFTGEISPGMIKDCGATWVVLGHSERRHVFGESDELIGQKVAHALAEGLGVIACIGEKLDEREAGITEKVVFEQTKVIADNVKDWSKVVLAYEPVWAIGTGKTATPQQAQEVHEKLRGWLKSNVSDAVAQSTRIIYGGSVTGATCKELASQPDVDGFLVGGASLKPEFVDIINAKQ", "assay": "Inhibition of recombinant human triosephosphate isomerase assessed as reduction of DHAP at 200 uM after 2 hrs by measuring NADH consumption by alpha-glycerolphosphate dehydrogenase coupled assay", "summary_of_the_method": "as §1"}, "Trypanosoma cruzi [4]": {"test_system": "Trypanosoma cruzi", "assay": "Antitrypanosomal activity against epimastigote forms of Trypanosoma cruzi NINOA isolated from chagas disease patient after 24 hrs by resazurin dye based spectrophotometric analysis", "assay_type": "functional, organism-based", "summary_of_the_method": "(§2)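 Epimastigotes at 1 × 10⁵/ml were exposed to compound for 24 h at 28 °C. Compounds were taken from 10 mg/mL DMSO stocks and diluted in sterile water, with final DMSO at most 1%. Concentrations were […], with DMSO-treated parasite controls. Viability was read by resazurin fluorescence (535/590 nm). Runs were in duplicate and IC50 was derived.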"}, "Trypanosoma cruzi [5]": {"test_system": "Trypanosoma cruzi", "assay": "Antitrypanosomal activity against epimastigote forms of Trypanosoma cruzi INC-5 isolated from chagas disease patient after 24 hrs by resazurin dye based spectrophotometric analysis", "assay_type": "functional, organism-based", "conditions": "INC-5, 24 h", "summary_of_the_method": "as §2"}, "[6]": {"assay": "Cytotoxicity against mouse J774 cells assessed as decrease in cell viability after 24 hrs by resazurin assay", "assay_type": "cell-based", "summary_of_the_method": "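Mouse J774 macrophages were grown in DMEM with 10% FBS and treated with a range of compound concentrations for 24 h at 37 °C, 5% CO₂, with final DMSO below 1%. Untreated cells served as controls. Resazurin was added for 3 h and fluorescence was read (535/590 nm). Cytotoxicity was scored as % metabolic reduction versus untreated cells, and CC50 was derived.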"}, "[7]": {"target": "Triosephosphate isomerase, glycosomal (Trypanosoma cruzi) (UniProt P52270)", "assay": "Inhibition of recombinant Trypanosoma cruzi triosephosphate isomerase assessed as reduction of DHAP at 100 uM after 2 hrs by measuring NADH consumption by alpha-glycerolphosphate dehydrogenase coupled assay", "summary_of_the_method": "as §1"}, "[8]": {"assay": "Solubility of the compound in DMSO at 200 uM", "assay_type": "physicochemical"}, "[9]": {"target": "Triosephosphate isomerase (Homo sapiens) (UniProt P60174)", "assay": "Inhibition of recombinant human triosephosphate isomerase assessed as reduction of DHAP at 100 uM after 2 hrs by measuring NADH consumption by alpha-glycerolphosphate dehydrogenase coupled assay", "summary_of_the_method": "as §1"}}}
{"molecule": "O=C(CSc1nc2cc(Oc3cccc4ccccc34)c(Cl)cc2[nH]1)Nc1ncc([N+](=O)[O-])s1", "values": [{"measurement": "inhibition", "setting": "[1]", "result": 48, "unit": "%"}]}
{"molecule": "COC(=O)c1cc2nc(SCC(=O)Nc3ncc([N+](=O)[O-])s3)[nH]c2cc1Cl", "values": [{"measurement": "inhibition", "setting": "[1]", "result": 69, "unit": "%"}, {"measurement": "IC50", "setting": "[2]", "result": 77, "unit": "µM"}, {"measurement": "inhibition", "setting": "[3]", "result": 15, "unit": "%"}, {"measurement": "IC50", "setting": "Trypanosoma cruzi [4]", "result": 95.4, "unit": "µM"}, {"measurement": "IC50", "setting": "Trypanosoma cruzi [5]", "result": 42.5, "unit": "µM"}, {"measurement": "CC50 at 24 h", "setting": "[6]", "result": 84.9, "unit": "µM"}]}
{"molecule": "COC(=O)c1cc2nc(SCC(=O)Nc3ccc([N+](=O)[O-])cn3)[nH]c2cc1Cl", "values": [{"measurement": "inhibition", "setting": "[7]", "result": 0, "unit": "%"}, {"measurement": "solubility", "setting": "[8]", "result": "Insoluble"}]}
{"molecule": "COC(=O)c1cc2nc(SCC(=O)Nc3cccc(C(N)=O)n3)[nH]c2cc1Cl", "values": [{"measurement": "inhibition", "setting": "[7]", "result": 0, "unit": "%"}, {"measurement": "solubility", "setting": "[8]", "result": "Insoluble"}]}
{"molecule": "COC(=O)c1cc2nc(SCC(=O)Nc3ccccc3)[nH]c2cc1Cl", "values": [{"measurement": "inhibition", "setting": "[1]", "result": 33, "unit": "%"}]}
{"molecule": "COC(=O)c1cc2nc(SCC(=O)Nc3nccs3)[nH]c2cc1Cl", "values": [{"measurement": "inhibition", "setting": "[1]", "result": 59, "unit": "%"}, {"measurement": "IC50", "setting": "[2]", "result": 223, "unit": "µM"}, {"measurement": "inhibition", "setting": "[3]", "result": 0, "unit": "%"}, {"measurement": "IC50", "setting": "Trypanosoma cruzi [4]", "result": 120, "unit": "µM"}, {"measurement": "IC50", "setting": "Trypanosoma cruzi [5]", "result": 48.9, "unit": "µM"}, {"measurement": "CC50 at 24 h", "setting": "[6]", "result": 104, "unit": "µM"}]}
{"molecule": "COC(=O)c1cc2nc(SCC(=O)Nc3ccc(Cl)cn3)[nH]c2cc1Cl", "values": [{"measurement": "inhibition", "setting": "[7]", "result": 41, "unit": "%"}, {"measurement": "solubility", "setting": "[8]", "result": "Insoluble"}, {"measurement": "inhibition", "setting": "[9]", "result": 0, "unit": "%"}, {"measurement": "IC50", "setting": "Trypanosoma cruzi [4]", "result": 124, "unit": "µM"}, {"measurement": "IC50", "setting": "Trypanosoma cruzi [5]", "result": 95, "unit": "µM"}, {"measurement": "CC50 at 24 h", "setting": "[6]", "result": 82.7, "unit": "µM"}]}
{"molecule": "COC(=O)c1cc2nc(SCC(=O)Nc3ncccn3)[nH]c2cc1Cl", "values": [{"measurement": "inhibition", "setting": "[1]", "result": 0, "unit": "%"}]}
{"molecule": "COC(=O)c1cc2nc(SCC(=O)Nc3ccc(Cl)cc3)[nH]c2cc1Cl", "values": [{"measurement": "inhibition", "setting": "[7]", "result": 65, "unit": "%"}, {"measurement": "solubility", "setting": "[8]", "result": "Insoluble"}, {"measurement": "inhibition", "setting": "[9]", "result": 0, "unit": "%"}, {"measurement": "IC50", "setting": "Trypanosoma cruzi [4]", "result": 57, "unit": "µM"}, {"measurement": "IC50", "setting": "Trypanosoma cruzi [5]", "result": 186, "unit": "µM"}, {"measurement": "CC50 at 24 h", "setting": "[6]", "result": 90.4, "unit": "µM"}]}
{"molecule": "COC(=O)c1cc2nc(SCC(=O)Nc3cccc(Cl)n3)[nH]c2cc1Cl", "values": [{"measurement": "inhibition", "setting": "[7]", "result": 21, "unit": "%"}, {"measurement": "solubility", "setting": "[8]", "result": "Insoluble"}]}
{"molecule": "COC(=O)c1cc2nc(SCC(=O)Nc3cnccn3)[nH]c2cc1Cl", "values": [{"measurement": "inhibition", "setting": "[1]", "result": 68, "unit": "%"}, {"measurement": "IC50", "setting": "[2]", "result": 82, "unit": "µM"}, {"measurement": "inhibition", "setting": "[3]", "result": 6, "unit": "%"}, {"measurement": "IC50", "setting": "Trypanosoma cruzi [4]", "result": 98.8, "unit": "µM"}, {"measurement": "IC50", "setting": "Trypanosoma cruzi [5]", "result": 28.7, "unit": "µM"}, {"measurement": "CC50 at 24 h", "setting": "[6]", "result": 135, "unit": "µM"}]}
{"molecule": "COC(=O)c1cc2nc(SCC(=O)Nc3ccc(OC)cn3)[nH]c2cc1Cl", "values": [{"measurement": "inhibition", "setting": "[7]", "result": 4, "unit": "%"}, {"measurement": "solubility", "setting": "[8]", "result": "Insoluble"}]}
{"molecule": "COC(=O)c1cc2nc(SCC(=O)Nc3ccccn3)[nH]c2cc1Cl", "values": [{"measurement": "inhibition", "setting": "[1]", "result": 10, "unit": "%"}]}
{"molecule": "COC(=O)c1cc2nc(SCC(=O)Nc3cccc(C)n3)[nH]c2cc1Cl", "values": [{"measurement": "inhibition", "setting": "[7]", "result": 0, "unit": "%"}, {"measurement": "solubility", "setting": "[8]", "result": "Insoluble"}]}
{"molecule": "CC1CS(=O)(=O)CCN1/N=C/c1ccc([N+](=O)[O-])o1", "note": "(centres undefined) [NIFURTIMOX]", "values": [{"measurement": "IC50", "setting": "Trypanosoma cruzi [4]", "result": 89.8, "unit": "µM"}, {"measurement": "IC50", "setting": "Trypanosoma cruzi [5]", "result": 50.8, "unit": "µM"}, {"measurement": "CC50 at 24 h", "setting": "[6]", "result": 132, "unit": "µM"}]}
{"molecule": "COC(=O)c1ccc2nc(SCC(=O)Nc3ncc([N+](=O)[O-])s3)[nH]c2c1", "values": [{"measurement": "inhibition", "setting": "[1]", "result": 52, "unit": "%"}]}
{"molecule": "COC(=O)c1cc2nc(SCC(=O)Nc3ccncc3)[nH]c2cc1Cl", "values": [{"measurement": "inhibition", "setting": "[1]", "result": 33, "unit": "%"}]}
